A short description of test [1]: Cytoprotective activity against glucotoxicity in Sprague-Dawley rat DRG neurons assessed as cell viability at 1 uM by calcein-AM assay. As to conditions: DRG neuron, read-out: Activity. The class given is functional. The gist of the method:
(§1)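 Dorsal root ganglion neurons came from embryonic day 15–18 Sprague Dawley rats. They were trypsin-dissociated and grown on collagen in Neurobasal medium with 25 mM glucose, B-27 and 50 ng/ml NGF. Fluorodeoxyuridine and cytosine arabinoside were given for 2 days. On day 3, neurons received compound plus 20 mM excess glucose (45 mM total) for 4 h. Viability was read with 2 μM calcein AM, 30 min at 37°C, ex 485/em 520 nm, normalized to well protein.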

Test [2] in a line: Cytoprotective activity against glucotoxicity in Sprague-Dawley rat DRG neurons assessed as cell viability by calcein-AM assay. The class given is functional. As to conditions: DRG neuron. An outline of the steps:
as §1

Test [3] relates to Nucleic Acid. Kind of test: Activation of human HSP70 promoter transfected in rat 50B11 cells at 10 to 1000 nM after 16 hrs by luciferase reporter gene assay. It counts as cell-based. An outline of the steps: (§2)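 50B11 immortalized sensory neurons were grown in DMEM with 25 mM glucose, 10% FCS and 5 μg/ml blasticidin. They were lipofected with a luciferase reporter driven by the human Hsp70 promoter, which carries two heat shock elements. Cells were re-seeded after 24 h and exposed to compound for 16 h. Luciferase in lysates was normalized to total protein per well, with triplicate wells in at least three experiments.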

In the next test the test system is DRG neuron. Kind of test: Induction of HSP70 protein expression in Sprague-Dawley rat DRG neurons at 10 to 1000 nM. It counts as functional. An outline of the steps: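 Rat embryonic DRG neurons were preincubated overnight with 10–1000 nM compound or DMSO, then exposed to 4 h hyperglycemia. Hsp70 and β-actin were measured by immunoblot. Band intensity of Hsp70 was normalized to β-actin and expressed as fold of control.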

Test [4] concerns the target T1, Heat shock protein HSP90 (Homo sapiens) (UniProt P07900+P08238). Kind of test: Inhibition of HSP90 in human MCF7 cells assessed as degradation of Her2 up to 5 uM after 24 hrs by immunoblot analysis. The class given is cell-based. An outline of the steps:
(§3)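 MCF7 cells were exposed to compound for 24 h. Lysates were immunoblotted for the Hsp90 clients Her2, Raf and Akt, with β-actin as loading control. Geldanamycin at 500 nM served as the positive control for client degradation.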

The target of test [5] is T1, Heat shock protein HSP90 (Homo sapiens). Kind of test: Inhibition of HSP90 in human MCF7 cells assessed as degradation of Raf up to 5 uM after 24 hrs by immunoblot analysis. It counts as cell-based. The gist of the method:
as §3
Background: Immunoblotting shows a protein as a band on a membrane.

Test [6] has the same target. As to the kind of experiment: Inhibition of HSP90 in human MCF7 cells assessed as degradation of Akt up to 5 uM after 24 hrs by immunoblot analysis. The class given is cell-based. An outline of the steps:
as §3

Test [7] in a line: Ratio of KU-32 ED50 to compound ED50 for cytoprotective activity against glucotoxicity in Sprague-Dawley rat DRG neurons. The class given is functional, DRG neuron.
For test [8], the system named is Nucleic Acid. As to the kind of experiment: Activation of human HSP70 promoter transfected in rat 50B11 cells at 1 uM after 16 hrs by luciferase reporter gene assay. The class given is cell-based. An outline of the steps:
as §2

The source made the active and inactive calls. The calls are words filed in the database; no cut-off is given here.

As for `CO[C@@H]1[C@@H](O)[C@@H](O)[C@H](Oc2ccc(C3CC=CCC3NC(C)=O)c(-c3cccc(F)c3)c2)OC1(C)C` (mixture of isomers), the viability at 1 µM in [1] is 78%.

As for `CO[C@@H]1[C@@H](O)[C@@H](O)[C@H](Oc2ccc(CCNC(C)=O)c(-c3cccc(C(F)(F)F)c3)c2)OC1(C)C`, the EC50 in test [2] is 188 nM. The viability at 1 µM in test [1] is 83%.

Consider `CO[C@@H]1[C@@H](O)[C@@H](O)[C@H](Oc2ccc(CCNC(C)=O)c(-c3ccc(O)cc3)c2)OC1(C)C`, for which, in [1], the viability at 1 µM is 67%.

As to `CO[C@@H]1[C@@H](O)[C@@H](O)[C@H](Oc2ccc(CCNC(C)=O)c(-c3ccccc3SC)c2)OC1(C)C`, in test [2], the EC50 was 384 nM. Besides, in test [1], the viability at 1 µM was 83%.

`CO[C@@H]1[C@@H](O)[C@@H](O)[C@H](Oc2ccc(CCNC(C)=O)c(-c3ccncc3)c2)OC1(C)C`: the viability at 1 µM in test [1] was 81%.

On to `CO[C@@H]1[C@@H](O)[C@@H](O)[C@H](Oc2ccc(CCNC(C)=O)c(-c3cccc(Cl)c3)c2)OC1(C)C`, for which the viability at 1 µM in test [1] is 90%.

As to `CO[C@@H]1[C@@H](O)[C@@H](O)[C@H](Oc2ccc(CCNC(C)=O)c(-c3ccccc3Cl)c2)OC1(C)C`, the viability at 1 µM in [1] was 71%.

For `CO[C@@H]1[C@@H](O)[C@@H](O)[C@H](Oc2ccc(CCNC(C)=O)c(-c3ccc4c(c3)OCO4)c2)OC1(C)C`, the EC50 in test [2] was 18.4 nM. The result with Nucleic Acid [3] and with DRG neuron was inactive. The viability at 1 µM in test [1] is 83%.

`COc1cccc(-c2cc(O[C@@H]3OC(C)(C)[C@H](OC)[C@@H](O)[C@H]3O)ccc2CCNC(C)=O)c1`: the viability at 1 µM in test [1] was 78%.

As for `CO[C@@H]1[C@@H](O)[C@@H](O)[C@H](Oc2ccc(CCNC(C)=O)c(-c3cccc(F)c3)c2)OC1(C)C` [CEMDOMESPIB], in [2], the concentration for a half-maximal effect (EC50) was 13 nM. Moreover, the outcome in the test on Nucleic Acid [3] and with DRG neuron was Active. For the same compound, the inhibition result in test [4], in test [5] and in [6] was “inactive” throughout. Also, the “Ratio ED50” value in test [7] worked out at 14. Further, in [1], the viability at 1 µM was 95%.

As for `COc1ccccc1-c1cc(O[C@@H]2OC(C)(C)[C@H](OC)[C@@H](O)[C@H]2O)ccc1CCNC(C)=O`, the result with Nucleic Acid [8] was Active. Moreover, the viability at 1 µM in [1] was 92%.

In the case of `CO[C@@H]1[C@@H](O)[C@@H](O)[C@H](Oc2ccc3cc(NC(C)=O)c(=O)oc3c2C)OC1(C)C`, in test [2], the EC50 is 240 nM. Also, the result with Nucleic Acid [3] and in the test with DRG neuron was Active. In [1], the viability at 1 µM was 86%.

Take `CO[C@@H]1[C@@H](O)[C@@H](O)[C@H](Oc2ccc(CCNC(C)=O)c(-c3cccnc3)c2)OC1(C)C`: in [1], the viability at 1 µM was 61%.

For `CO[C@@H]1[C@@H](O)[C@@H](O)[C@H](Oc2ccc(C3CC=CCC3NC(C)=O)c(-c3cccc(C(F)(F)F)c3)c2)OC1(C)C` (mixture of isomers), in test [1], the viability at 1 µM was 69%.

For the compound `CO[C@@H]1[C@@H](O)[C@@H](O)[C@H](Oc2ccc(CCNC(C)=O)c(-c3ccc(C(F)(F)F)cc3)c2)OC1(C)C`, the viability at 1 µM in test [1] is 74%.

In the case of `CO[C@@H]1[C@@H](O)[C@@H](O)[C@H](Oc2ccc(CCNC(C)=O)c(-c3ccc(F)cc3)c2)OC1(C)C`, in test [1], the viability at 1 µM is 75%.

Turning to `CO[C@@H]1[C@@H](O)[C@@H](O)[C@H](Oc2ccc(CCNC(C)=O)c(-c3cccc(CN4CCOCC4)c3)c2)OC1(C)C`, in test [1], the viability at 1 µM was 83%.

For `CO[C@@H]1[C@@H](O)[C@@H](O)[C@H](Oc2ccc(CCNC(C)=O)c(-c3cccc(C)c3)c2)OC1(C)C`, the viability at 1 µM in test [1] was 82%.

Consider `CO[C@@H]1[C@@H](O)[C@@H](O)[C@H](Oc2ccc(CCNC(C)=O)c(-c3ccccc3)c2)OC1(C)C`, for which the viability at 1 µM in test [1] was 76%.

The EC50 is the concentration needed to bring the measured effect to its halfway point.

(Values after ChEMBL document CHEMBL2157863, “Synthesis and evaluation of novologues as C-terminal Hsp90 inhibitors with cytoprotective activity against sensory neuron glucotoxicity” (J Med Chem, 2012).)
